According to ChEMBL document CHEMBL4330115, “Discovery of a new class of valosine containing protein (VCP/P97) inhibitors for the treatment of non-small cell lung cancer” (Bioorg Med Chem, 2019):
pIC50: −log10 of the molar value.

How the values were obtained:
[1] = target: Transitional endoplasmic reticulum ATPase (Homo sapiens, UniProt P55072); assay: Inhibition of human p97 using ATP as substrate after 60 mins by ADP-Glo assay; conditions: for pIC50: read-out: IC50
A549 = assay: Antiproliferative activity against human A549 cells after 72 hrs by CCK-8 assay; type: functional, cell-based; conditions: A549, 72 h
[2] = MRT in Sprague-Dawley rat at 30 mg/kg, ig administered as single dose by LC-MS/MS analysis; type: ADME, organism-based; conditions: in vivo, po
In short: (§1)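 Male Sprague-Dawley rats received a single dose, iv by tail vein at 5 mg/kg or orally (ig) at 30 mg/kg. Vehicle was a solution of 40% PEG400, 10% castor oil, 5% EtOH and 45% buffered saline. Orbital sinus blood (0.1 mL) was taken into heparinized tubes at 2, 5, 15 and 30 min and at 1, 2, 4, 8 and 24 h, then centrifuged for plasma.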

[3] = Half life in rat liver microsomes at 1 uM after 60 mins by LC-MS analysis; type: ADME, Microsome
[4] = Intrinsic clearance in human liver microsomes at 1 uM after 60 mins by LC-MS analysis; type: ADME, Microsome; conditions: 1 h
[5] = Cmax in Sprague-Dawley rat at 30 mg/kg, ig administered as single dose by LC-MS/MS analysis; type: ADME, organism-based; parameters: dose 30 mg/kg, route intragastric; conditions: in vivo, po; in short: as §1
[6] = Tmax in Sprague-Dawley rat at 30 mg/kg, ig administered as single dose by LC-MS/MS analysis; type: ADME, organism-based; conditions: in vivo, po; in short: as §1
[7] = Half life in dog liver microsomes at 1 uM after 60 mins by LC-MS analysis; type: ADME, Canis lupus familiaris, Microsome
[8] = Tmax in Sprague-Dawley rat at 5 mg/kg, iv administered as single dose by LC-MS/MS analysis; type: ADME, organism-based; conditions: in vivo; in short: as §1
[9] = AUC (0 to t) in Sprague-Dawley rat at 5 mg/kg, iv administered as single dose by LC-MS/MS analysis; type: ADME, organism-based; conditions: in vivo; in short: as §1
[10] = Cmax in Sprague-Dawley rat at 5 mg/kg, iv administered as single dose by LC-MS/MS analysis; type: ADME, organism-based; parameters: dose 5 mg/kg, route intravenous; conditions: in vivo; in short: as §1
[11] = Intrinsic clearance in dog liver microsomes at 1 uM after 60 mins by LC-MS analysis; type: ADME, Canis lupus familiaris, Microsome; conditions: 1 h
[12] = MRT in Sprague-Dawley rat at 5 mg/kg, iv administered as single dose by LC-MS/MS analysis; type: ADME, organism-based; conditions: in vivo; in short: as §1
[13] = AUC (0 to infinity) in Sprague-Dawley rat at 30 mg/kg, ig administered as single dose by LC-MS/MS analysis; type: ADME, organism-based; parameters: dose 30 mg/kg, route intragastric, time infinity; conditions: in vivo, po; in short: as §1
[14] = AUC (0 to infinity) in Sprague-Dawley rat at 5 mg/kg, iv administered as single dose by LC-MS/MS analysis; type: ADME, organism-based; parameters: dose 5 mg/kg, route intravenous, time infinity; conditions: in vivo; in short: as §1
[15] = Intrinsic clearance in mouse liver microsomes at 1 uM after 60 mins by LC-MS analysis; type: ADME, Microsome; conditions: 1 h
[16] = Oral bioavailability in Sprague-Dawley rat at 30 mg/kg administered as single dose by LC-MS/MS analysis; type: ADME, organism-based; conditions: in vivo; in short: as §1
[17] = Half life in Sprague-Dawley rat at 30 mg/kg, ig administered as single dose by LC-MS/MS analysis; type: ADME, organism-based; conditions: in vivo, po; in short: as §1
[18] = Intrinsic clearance in monkey liver microsomes at 1 uM after 60 mins by LC-MS analysis; type: ADME, Macaca mulatta, Microsome; conditions: rhesus monkey, 1 h
[19] = Half life in mouse liver microsomes at 1 uM after 60 mins by LC-MS analysis; type: ADME, Microsome
[20] = Intrinsic clearance in rat liver microsomes at 1 uM after 60 mins by LC-MS analysis; type: ADME, Microsome; conditions: 1 h
[21] = Half life in human liver microsomes at 1 uM after 60 mins by LC-MS analysis; type: ADME, Microsome
[22] = Half life in monkey liver microsomes at 1 uM after 60 mins by LC-MS analysis; type: ADME, Macaca mulatta, Microsome; conditions: rhesus monkey
[23] = Half life in Sprague-Dawley rat at 5 mg/kg, iv administered as single dose by LC-MS/MS analysis; type: ADME, organism-based; conditions: in vivo; in short: as §1
[24] = AUC (0 to t) in Sprague-Dawley rat at 30 mg/kg, ig administered as single dose by LC-MS/MS analysis; type: ADME, organism-based; conditions: in vivo, po; in short: as §1

Sequence of Transitional endoplasmic reticulum ATPase (P55072 whole entry): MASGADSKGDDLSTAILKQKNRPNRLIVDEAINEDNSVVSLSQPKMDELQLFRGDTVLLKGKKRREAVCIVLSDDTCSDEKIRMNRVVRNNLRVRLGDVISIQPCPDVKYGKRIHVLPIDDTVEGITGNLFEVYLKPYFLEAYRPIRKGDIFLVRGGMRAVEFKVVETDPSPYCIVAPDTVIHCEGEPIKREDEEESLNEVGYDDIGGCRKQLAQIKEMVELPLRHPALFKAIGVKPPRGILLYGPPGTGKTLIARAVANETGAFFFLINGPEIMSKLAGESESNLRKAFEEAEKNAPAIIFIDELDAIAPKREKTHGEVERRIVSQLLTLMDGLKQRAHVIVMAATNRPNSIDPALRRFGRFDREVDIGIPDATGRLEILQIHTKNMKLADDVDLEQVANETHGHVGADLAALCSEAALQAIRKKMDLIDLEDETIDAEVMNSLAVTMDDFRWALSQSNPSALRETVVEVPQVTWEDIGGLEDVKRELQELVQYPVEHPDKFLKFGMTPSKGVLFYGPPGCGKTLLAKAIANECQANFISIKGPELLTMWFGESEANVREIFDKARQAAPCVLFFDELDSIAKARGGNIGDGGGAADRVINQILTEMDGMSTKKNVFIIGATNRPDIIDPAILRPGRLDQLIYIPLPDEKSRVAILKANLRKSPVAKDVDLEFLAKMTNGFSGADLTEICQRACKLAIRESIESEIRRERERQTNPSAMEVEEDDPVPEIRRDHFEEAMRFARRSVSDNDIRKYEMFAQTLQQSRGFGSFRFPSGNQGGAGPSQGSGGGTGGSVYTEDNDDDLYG

Question: With `Cc1cc2c(C(N)=O)cccc2n1-c1nc2c(c(NCc3ccccc3)n1)CCCCCC2` as the compound, how does the pIC50 [1] read?
Answer: 6.92

Question: With `CC(=O)Nc1cccc2c1ccn2-c1nc2c(c(NCc3ccccc3)n1)COCC2` as the compound, how does the pIC50 [1] read?
Answer: 6.04

Question: For `NC(=O)c1cccc(Nc2nc3c(c(NCc4ccccc4)n2)COCC3)c1`, which IC50 [1] is on record?
Answer: Not Active

Question: With `Cc1cc2c(NS(=O)(=O)C3CC3)cccc2n1-c1nc2c(c(NCc3ccccc3)n1)COCC2` as the compound, how does the pIC50 (A549) read?
Answer: 5.68

Question: And the pIC50 [1]?
Answer: 7.46

Question: With `C=CC(=O)Nc1cccc2c1cc(C)n2-c1nc2c(c(NCc3ccccc3)n1)COCC2` as the compound, how does the pIC50 (A549) read?
Answer: 5.34

Question: And the pIC50 [1]?
Answer: 7.23

Question: With `Cc1cc2c(C(N)=O)cccc2n1-c1nc2c(c(NCc3ccccc3)n1)CCCCC2` as the compound, how does the pIC50 (A549) read?
Answer: 5.59

Question: What about the pIC50 [1] of the same compound?
Answer: 7.08

Question: For `Cc1cc2c(C(N)=O)cccc2n1-c1nc2c(c(NCC3CC3)n1)COCC2`, which IC50 [1] is on record?
Answer: Not Active

Question: With `Cc1cc2c(NS(=O)(=O)c3ccccc3)cccc2n1-c1nc2c(c(NCc3ccccc3)n1)COCC2` as the compound, how does the pIC50 [1] read?
Answer: 6.87

Question: With `Cc1cc2c(NS(C)(=O)=O)cccc2n1-c1nc2c(c(NCc3ccccc3)n1)COCC2` as the compound, how does the pIC50 (A549) read?
Answer: 5.80

Question: What about the MRT [2] of the same compound?
Answer: 7.08 h

Question: What about the half-life at 1 µM [3] of the same compound?
Answer: 16.8 min

Question: What about the CLint [4] of the same compound?
Answer: 29.5 mL/min/kg

Question: And the Cmax [5]?
Answer: 191 ng/mL

Question: What about the Tmax [6] of the same compound?
Answer: 2.67 h

Question: And the half-life at 1 µM [7]?
Answer: 36.3 min

Question: And the Tmax [8]?
Answer: 3 min

Question: And the AUC(0-t) [9]?
Answer: 6950 ng·h/mL

Question: What about the Cmax [10] of the same compound?
Answer: 3380 ng/mL

Question: What about the CLint [11] of the same compound?
Answer: 55 mL/min/kg

Question: What about the MRT [12] of the same compound?
Answer: 4.51 h

Question: What about the AUC(0-inf) [13] of the same compound?
Answer: 2560 ng·h/mL

Question: And the AUC(0-inf) [14]?
Answer: 7420 ng·h/mL

Question: What about the CLint [15] of the same compound?
Answer: 114 mL/min/kg

Question: What about the bioavailability [16] of the same compound?
Answer: 4.2%

Question: What about the pIC50 [1] of the same compound?
Answer: 7.44

Question: And the half-life [17]?
Answer: 274 min

Question: What about the CLint [18] of the same compound?
Answer: 152 mL/min/kg

Question: And the half-life at 1 µM [19]?
Answer: 47.8 min

Question: And the CLint [20]?
Answer: 149 mL/min/kg

Question: What about the half-life at 1 µM [21] of the same compound?
Answer: 42.3 min

Question: What about the half-life at 1 µM [22] of the same compound?
Answer: 12.3 min

Question: And the half-life [23]?
Answer: 218 min

Question: What about the AUC(0-t) [24] of the same compound?
Answer: 1770 ng·h/mL

Question: With `Cc1cc2c(C(N)=S)cccc2n1-c1nc2c(c(NCc3ccccc3)n1)COCC2` as the compound, how does the pIC50 [1] read?
Answer: 6.72

Question: For `C=CC(=O)Nc1cccc2c1cc(C)n2-c1nc2c(c(NCC3CC3)n1)COCC2`, which IC50 [1] is on record?
Answer: Not Active

Question: With `Cc1cc2c(NC(=O)/C=C/CN(C)C)cccc2n1-c1nc2c(c(NCc3ccccc3)n1)COCC2` as the compound, how does the pIC50 [1] read?
Answer: 6.41

Question: With `CC(=O)Nc1cccc2c1cc(C)n2-c1nc2c(c(NCc3ccccc3)n1)COCC2` as the compound, how does the pIC50 [1] read?
Answer: 6.89

Question: With `Cc1cc2c(NC(=O)CN3CCCC3)cccc2n1-c1nc2c(c(NCc3ccccc3)n1)COCC2` as the compound, how does the pIC50 [1] read?
Answer: 6.35

Question: With `Cc1cc2c(C(N)=O)cccc2n1-c1nc2c(c(NCCN3CCOCC3)n1)COCC2` as the compound, how does the IC50 [1] read?
Answer: Not Active

Question: Which IC50 [1] does the source give for `Cc1cc2c(C(N)=O)cccc2n1-c1nc2c(c(NCc3ccncc3)n1)COCC2` here?
Answer: Not Active

Question: Which IC50 [1] does the source give for `C=CC(=O)Nc1cccc2c1cc(C)n2-c1nc2c(c(NCc3cccc4ccccc34)n1)COCC2` here?
Answer: Not Active

Question: With `Cc1cc2c(NS(=O)(=O)C(F)(F)F)cccc2n1-c1nc2c(c(NCc3ccccc3)n1)COCC2` as the compound, how does the pIC50 [1] read?
Answer: 7.00

Question: With `C=CC(=O)Nc1cccc2c1cc(C)n2-c1nc2c(c(NCc3ccncc3)n1)COCC2` as the compound, how does the pIC50 [1] read?
Answer: 5.29

Question: With `Cc1cc2c(NC(=O)CCl)cccc2n1-c1nc2c(c(NCc3ccccc3)n1)COCC2` as the compound, how does the pIC50 [1] read?
Answer: 6.51

Question: With `Cc1cc2c(C(N)=O)cccc2n1-c1nccc(NCc2ccccc2)n1` as the compound, how does the pIC50 [1] read?
Answer: 6.79

Question: With `Cc1cc2c(NC(=O)/C=C/c3ccccc3)cccc2n1-c1nc2c(c(NCc3ccccc3)n1)COCC2` as the compound, how does the pIC50 [1] read?
Answer: 6.35

Question: Which half-life at 1 µM [3] does the source give for `Cc1cc2c(C(N)=O)cccc2n1-c1nc2c(c(NCc3ccccc3)n1)COCC2` [CB-5083] here?
Answer: 17 min

Question: And the CLint [4]?
Answer: 48.4 mL/min/kg

Question: And the half-life at 1 µM [7]?
Answer: 36.5 min

Question: And the CLint [11]?
Answer: 54.7 mL/min/kg

Question: And the CLint [15]?
Answer: 38.6 mL/min/kg

Question: And the CLint [18]?
Answer: 127 mL/min/kg

Question: What about the half-life at 1 µM [19] of the same compound?
Answer: 141 min

Question: And the CLint [20]?
Answer: 146 mL/min/kg

Question: What about the half-life at 1 µM [21] of the same compound?
Answer: 25.8 min

Question: What about the half-life at 1 µM [22] of the same compound?
Answer: 14.7 min
